Experimental findings from ChEMBL document CHEMBL3870349, “Novel 3-methylindoline inhibitors of EZH2: Design, synthesis and SAR” (Bioorg Med Chem Lett, 2017) are described below.

Data set [1] in a line: Kinetic solubility of compound in PBS buffer at pH 7.4 after 1 hr by micro-plate nephelometric analysis. It counts as physicochemical. Particulars: read-out: Kinetic_solubility.
Data set [2] has as its target T1, Histone-lysine N-methyltransferase EZH1 (Homo sapiens, UniProt Q92800).
T1 sequence (Q92800 whole entry): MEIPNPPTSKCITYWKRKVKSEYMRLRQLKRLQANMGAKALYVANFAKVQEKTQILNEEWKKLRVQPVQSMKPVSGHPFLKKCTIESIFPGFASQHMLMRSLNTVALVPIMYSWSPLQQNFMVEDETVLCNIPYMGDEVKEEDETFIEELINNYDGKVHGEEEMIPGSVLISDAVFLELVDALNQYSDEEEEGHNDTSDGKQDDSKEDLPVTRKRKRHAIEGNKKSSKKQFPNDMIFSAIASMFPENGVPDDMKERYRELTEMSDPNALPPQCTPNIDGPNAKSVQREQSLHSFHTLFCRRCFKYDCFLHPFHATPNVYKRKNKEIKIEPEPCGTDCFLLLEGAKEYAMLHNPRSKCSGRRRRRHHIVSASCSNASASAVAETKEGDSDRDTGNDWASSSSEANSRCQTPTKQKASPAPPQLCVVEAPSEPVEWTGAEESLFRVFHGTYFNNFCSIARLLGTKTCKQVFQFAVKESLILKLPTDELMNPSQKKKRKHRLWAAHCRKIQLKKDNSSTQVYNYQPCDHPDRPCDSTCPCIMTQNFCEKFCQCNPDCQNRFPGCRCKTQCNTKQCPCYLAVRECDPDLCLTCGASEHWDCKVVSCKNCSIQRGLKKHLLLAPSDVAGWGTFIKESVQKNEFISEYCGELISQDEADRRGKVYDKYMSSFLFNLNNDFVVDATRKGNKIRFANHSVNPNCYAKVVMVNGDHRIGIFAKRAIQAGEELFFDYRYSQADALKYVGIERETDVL
Kind of data set: Inhibition of human EZH1 complex using histone H3 as substrate after 1 hr in presence of 3H-SAM by filter paper detection analysis. The method in brief: (§1)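 Each HMT complex was incubated with 3H-SAM (tritiated S-adenosyl-L-methionine) and histone H3 as substrate. An IC50 curve was generated for each compound.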

Data set [3] addresses Histone-lysine N-methyltransferase EZH2 (Homo sapiens, UniProt Q15910, Y641F). The experiment in a line: Inhibition of human EZH2 Y641F mutant using histone H3 as substrate after 1 hr in presence of 3H-SAM by filter paper detection analysis. Put shortly:
as §1

The target in data set [4] is Histone-lysine N-methyltransferase EZH2 (Homo sapiens, UniProt Q15910). Kind of data set: Inhibition of human wild type EZH2 using histone H3 as substrate after 1 hr in presence of 3H-SAM by filter paper detection analysis. Put shortly: as §1
The nature of data set [5]: Oxidative metabolic stability in human liver microsomes assessed as amount of parent compound remaining at 1 uM after 30 mins by LC-MS/MS. It counts as ADME. Particulars: read-out: Stability. On the technique in general: Microsomes from liver hold many membrane-bound enzymes, among them those of drug oxidation.
A short description of data set [6]: Oxidative metabolic stability in mouse liver microsomes assessed as amount of parent compound remaining at 1 uM after 30 mins by LC-MS/MS. Type of data set: ADME. Particulars: read-out: Stability.

Molecules are shown by their SMILES. Converted amounts (≈) assume the structure as drawn.

Histone-lysine N-methyltransferase EZH2 (Homo sapiens, UniProt Q15910, Y641F), sequence (Q15910 whole entry Y641F): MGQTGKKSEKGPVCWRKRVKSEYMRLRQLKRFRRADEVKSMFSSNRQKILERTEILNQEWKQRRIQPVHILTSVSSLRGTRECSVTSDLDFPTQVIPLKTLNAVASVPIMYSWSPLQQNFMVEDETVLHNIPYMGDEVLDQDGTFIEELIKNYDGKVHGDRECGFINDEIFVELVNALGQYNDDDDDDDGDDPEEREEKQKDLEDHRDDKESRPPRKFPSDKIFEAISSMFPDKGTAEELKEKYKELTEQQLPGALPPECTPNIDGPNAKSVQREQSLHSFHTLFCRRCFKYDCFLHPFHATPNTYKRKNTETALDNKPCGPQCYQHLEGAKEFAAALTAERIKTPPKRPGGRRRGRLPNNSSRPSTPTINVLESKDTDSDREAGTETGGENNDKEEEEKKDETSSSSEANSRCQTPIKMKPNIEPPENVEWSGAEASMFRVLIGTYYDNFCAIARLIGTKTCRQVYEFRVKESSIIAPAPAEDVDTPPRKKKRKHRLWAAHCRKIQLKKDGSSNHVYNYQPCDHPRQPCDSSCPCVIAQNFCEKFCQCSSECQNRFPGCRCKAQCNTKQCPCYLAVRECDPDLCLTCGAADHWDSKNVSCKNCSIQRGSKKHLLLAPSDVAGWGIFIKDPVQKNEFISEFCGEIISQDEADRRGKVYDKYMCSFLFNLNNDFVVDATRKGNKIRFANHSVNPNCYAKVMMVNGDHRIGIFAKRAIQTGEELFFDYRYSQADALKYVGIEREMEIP
Histone-lysine N-methyltransferase EZH2 (Homo sapiens, UniProt Q15910), sequence (Q15910 whole entry): as the sequence (Q15910 whole entry Y641F) above, with F641Y counted along it

Usually IC50 stands for the concentration that inhibits the measured activity by half. Take `Cc1cc(C)c(CNC(=O)c2cc(-c3ccc(CN4CCOCC4)cc3)cc3c2C(C)CN3C2CCOCC2)c(=O)[nH]1` (stereo in doubt; 34e1): in data set [1], the solubility kinetic at 1 h came out at 75 µM (≈ 42.8 µg/mL). Moreover, the IC50 was 3.34 µM in data set [2], 0.975 µM in data set [3] and 0.029 µM in data set [4]. The remaining at 0.5 h, 1 µM in data set [5] was 62%; in data set [6], 58%.

Regarding `Cc1cc(C)c(CNC(=O)c2cc(-c3ccc(N4CCNCC4)nc3)cc3c2C(C)CN3C2CCCC2)c(=O)[nH]1` (stereo in doubt; 40e1), the IC50 turned out to be 1.35 µM in data set [2], 0.505 µM in data set [3] and 0.021 µM in data set [4].

`Cc1cc(C)c(CNC(=O)c2cc(-c3ccc(N4CCNCC4)nc3)cc3c2C(C)CN3C2CCOCC2)c(=O)[nH]1` (stereo in doubt; 41e2): in data set [4], the IC50 was 2.15 µM.

For `Cc1cc(C)c(CNC(=O)c2cc(-c3ccc(N4CCNCC4)nc3)cc3c2C(C)CN3C2CCOCC2)c(=O)[nH]1` (stereo in doubt; 41e1), the solubility kinetic at 1 h in data set [1] stood at 75 µM (≈ 41.8 µg/mL). The IC50 in data set [2] turned out to be 1.98 µM; in data set [3], 0.578 µM; in data set [4], 0.011 µM. Further, the results for the remaining at 0.5 h, 1 µM in data set [5] and in data set [6] were 83% and 95%, respectively.

On to `Cc1cc(C)c(CNC(=O)c2cc(C#N)cc3c2C(C)CN3C(C)C)c(=O)[nH]1` (stereo in doubt; 27e2), for which the half-inhibitory concentration (IC50) in data set [4] was > 100 µM.

On to `Cc1cc(C)c(CNC(=O)c2cc(-c3ccc(CN4CCOCC4)cc3)cc3c2C(C)CN3C2CCOCC2)c(=O)[nH]1` (stereo in doubt; 34e2), for which the IC50 in data set [4] was 6.98 µM.

Take `Cc1cc(C)c(CNC(=O)c2cc(-c3ccc(CN4CCOCC4)cc3)cc3c2C(C)CN3C(C)C)c(=O)[nH]1` (stereo in doubt; 30e1): the half-inhibitory concentration (IC50) in data set [2] stood at 2.71 µM; in data set [3] it was 0.518 µM; in data set [4] it was 0.047 µM.

With `Cc1cc(C)c(CNC(=O)c2cc(C#N)cc3c2CCN3C2CCCC2)c(=O)[nH]1`, the IC50 in data set [4] worked out at 0.571 µM.

With `Cc1cc(C)c(CNC(=O)c2cc(-c3ccc(CN4CCOCC4)cc3)cc3c2C(C)CN3CC2CC2)c(=O)[nH]1` (stereo in doubt; 31e2), the half-inhibitory concentration (IC50) in data set [4] came to 15.2 µM.

Regarding `Cc1cc(C)c(CNC(=O)c2cc(-c3ccc(CN4CCOCC4)cc3)cc3c2C(C)CN3C2CCCC2)c(=O)[nH]1` (stereo in doubt; 33e2), the IC50 in data set [4] was 0.448 µM.

Turning to `Cc1cc(C)c(CNC(=O)c2cc(-c3cnc(N4CCNCC4)c4ccccc34)cc3c2C(C)CN3C2CCOCC2)c(=O)[nH]1` (stereo in doubt; 36e2), in data set [4], the IC50 was found to be 0.54 µM.

Regarding `Cc1cc(C)c(CNC(=O)c2cc(-c3ccc(N4CCNCC4)nc3)cc3c2C(C)CN3C(C)C)c(=O)[nH]1` (stereo in doubt; 39e1), the concentration for half-maximal inhibition (IC50) in data set [2] was 1.87 µM; in data set [3], 0.622 µM; in data set [4] it was 0.017 µM.

Turning to `Cc1cc(C)c(CNC(=O)c2cc(-c3ccc(CN4CCOCC4)cc3)cc3c2C(C)CN3C2CCCC2)c(=O)[nH]1` (stereo in doubt; 33e1), the IC50 in data set [2] was determined as 2.65 µM; in data set [3], 0.902 µM; in data set [4] it was 0.024 µM.

Regarding `Cc1cc(C)c(CNC(=O)c2cc(-c3ccc(CN4CCOCC4)cc3)cc3c2C(C)CN3CC2CC2)c(=O)[nH]1` (stereo in doubt; 31e1), the half-inhibitory concentration (IC50) in data set [4] was 0.375 µM.

`Cc1cc(C)c(CNC(=O)c2cc(-c3ccc(N4CCNCC4)nc3)cc3c2C(C)CN3C2CCCC2)c(=O)[nH]1` (stereo in doubt; 40e2): the concentration for half-maximal inhibition (IC50) in data set [4] was found to be 0.378 µM.

`Cc1cc(C)c(CNC(=O)c2cc(C#N)cc3c2C(C)CN3C2CCCC2)c(=O)[nH]1` (stereo in doubt; 28e2): the concentration for half-maximal inhibition (IC50) in data set [4] was > 100 µM.

`CCN(c1cc(-c2ccc(CN3CCOCC3)cc2)cc(C(=O)NCc2c(C)cc(C)[nH]c2=O)c1C)C1CCOCC1` [TAZEMETOSTAT]: the solubility kinetic at 1 h in data set [1] worked out at 28 µM (≈ 16 µg/mL). For the same compound, the remaining at 0.5 h, 1 µM in data set [5] turned out to be 25%; in data set [6] it was 39%.

`Cc1cc(C)c(CNC(=O)c2cc(-c3cnc(N4CCNCC4)c4ccccc34)cc3c2C(C)CN3C2CCOCC2)c(=O)[nH]1` (stereo in doubt; 36e1): the half-maximal inhibitory concentration (IC50) in data set [2] was 1.56 µM; in data set [3] it was 0.304 µM; in data set [4], 0.017 µM.

In the case of `Cc1cc(C)c(CNC(=O)c2cc(-c3ccc(CN4CCOCC4)cc3)cc3c2CCN3C2CCOCC2)c(=O)[nH]1`, the half-maximal inhibitory concentration (IC50) in data set [4] was 0.237 µM.

In the case of `Cc1cc(C)c(CNC(=O)c2cc(-c3ccc(CN4CCOCC4)cc3)cc3c2C(C)CN3C(C)C)c(=O)[nH]1` (stereo in doubt; 30e2), the half-inhibitory concentration (IC50) in data set [4] was found to be 4.14 µM.

In the case of `Cc1cc(C)c(CNC(=O)c2cc(-c3cnc(N4CCNCC4)nc3)cc3c2C(C)CN3C2CCOCC2)c(=O)[nH]1` (stereo in doubt; 45e2), the IC50 in data set [4] was found to be 2.16 µM.

Regarding `Cc1cc(C)c(CNC(=O)c2cc(-c3ccc(N4CCNCC4)nc3)cc3c2C(C)CN3C(C)C)c(=O)[nH]1` (stereo in doubt; 39e2), the IC50 in data set [4] came to 1.08 µM.

As for `Cc1cc(C)c(CNC(=O)c2cc(C#N)cc3c2C(C)CN3C(C)C)c(=O)[nH]1` (stereo in doubt; 27e1), the results for the IC50 in data set [2], in data set [3] and in data set [4] were 7.75 µM, 0.478 µM and 0.088 µM, respectively.

For the compound `Cc1cc(C)c(CNC(=O)c2cc(-c3cnc(N4CCNCC4)nc3)cc3c2C(C)CN3C2CCOCC2)c(=O)[nH]1` (stereo in doubt; 45e1), the 50% inhibitory concentration (IC50) in data set [4] was 0.098 µM.

As to `Cc1cc(C)c(CNC(=O)c2cc(C#N)cc3c2CCN3C2CCOCC2)c(=O)[nH]1`, the IC50 in data set [4] was 15.7 µM.

Take `Cc1cc(C)c(CNC(=O)c2cc(C#N)cc3c2C(C)CN3C2CCCC2)c(=O)[nH]1` (stereo in doubt; 28e1): the half-inhibitory concentration (IC50) in data set [2] turned out to be 4.44 µM; in data set [3] it was 0.185 µM; in data set [4], 0.027 µM.

`Cc1cc(C)c(CNC(=O)c2cc(C#N)cc3c2CCN3C(C)C)c(=O)[nH]1`: the concentration for half-maximal inhibition (IC50) in data set [4] came out at 26.6 µM.
